Here are results for one compound from ChEMBL document CHEMBL4261600 (Eur J Med Chem, 2018).

The structures appear in SMILES notation.

Data set [1] concerns the target Mitogen-activated protein kinase kinase kinase kinase 3 (Homo sapiens) (UniProt Q8IVH8). The data set can be described thus: Binding affinity to wild-type human partial length MAP4K3 (M1 to D301 residues) expressed in bacterial expression system assessed as remaining unbound target protein level at 1000 nM by Kinomescan method relative to control.
Data set [2] relates to Tyrosine-protein kinase ABL1 (Homo sapiens), P00519 [H396P]. The data set is described as follows: Binding affinity to human phosphorylated ABL1 H396P mutant (S229 to K512 residues) expressed in mammalian expression system assessed as remaining unbound target protein level at 1000 nM by Kinomescan method relative to control. The method in brief: (§1)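 Single-point competition binding screen across a panel of 468 kinases and mutants, with the inhibitor at 1 μM. Binding is read out as percent of a DMSO control, and targets below 1 percent control were classed as strong binders.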

Data set [3] in a line: AUC (0 to t) in beagle dog at 10 mg/kg, po by LC-MS/MS analysis. Particulars: in vivo. Format: ADME, organism-based, Canis lupus familiaris. In a few lines: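 Non-compartmental PK. Male SD rats 190-210 g, mice and beagle dogs acclimatized one week, fasted 12 h with water, split into iv and po groups (mice 48, rats 6, dogs 6). iv 3/3/2 mg/kg (mice/rats/dogs); po 10/20/10 mg/kg; vehicle DMSO in 5% glucose water. Blood at 2 or 5 to 720 min; plasma protein-precipitated with methanol, caffeine internal standard, LC-MS/MS.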

The target in data set [4] is Serine/threonine-protein kinase OSR1 (Homo sapiens) (UniProt O95747). The data set can be described thus: Binding affinity to wild-type human full length OSR1 (M1 to S527 residues) expressed in mammalian expression system assessed as remaining unbound target protein level at 1000 nM by Kinomescan method relative to control. The method in brief: as §1
Sequence of Serine/threonine-protein kinase OSR1 (Homo sapiens) (O95747 2-527 limits assumed): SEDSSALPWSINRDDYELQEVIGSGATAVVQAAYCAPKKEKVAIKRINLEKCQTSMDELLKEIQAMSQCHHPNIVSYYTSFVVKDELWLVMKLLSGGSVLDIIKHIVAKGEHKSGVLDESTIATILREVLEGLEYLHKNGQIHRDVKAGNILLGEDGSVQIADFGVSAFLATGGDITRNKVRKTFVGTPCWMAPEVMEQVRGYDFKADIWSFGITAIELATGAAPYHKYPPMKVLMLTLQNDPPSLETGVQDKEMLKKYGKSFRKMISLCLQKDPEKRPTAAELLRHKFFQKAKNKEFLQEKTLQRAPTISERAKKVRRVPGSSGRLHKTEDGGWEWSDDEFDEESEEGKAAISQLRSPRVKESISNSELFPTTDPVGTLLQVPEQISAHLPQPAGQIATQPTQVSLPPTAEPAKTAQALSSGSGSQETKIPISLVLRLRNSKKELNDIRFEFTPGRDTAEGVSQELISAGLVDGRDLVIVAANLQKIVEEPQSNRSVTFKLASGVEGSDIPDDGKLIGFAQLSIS
Data set [5] has as its target Beta-adrenergic receptor kinase 1 (Homo sapiens) (UniProt P25098). The data set is described as follows: Binding affinity to wild-type human full length GRK2 (M1 to L689 residues) expressed in mammalian expression system assessed as remaining unbound target protein level at 1000 nM by Kinomescan method relative to control. In a few lines: (§2)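 KINOMEscan competition binding profile across a panel of 468 kinases and mutants, with the inhibitor tested at a single concentration of 1 μM. Binding is reported as percent of control, meaning signal relative to a DMSO control.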

Data set [6] addresses Serine/threonine-protein kinase MARK2 (Homo sapiens) (UniProt Q7KZI7). The data set is described as follows: Binding affinity to wild-type human partial length MARK2 (M1 to R450 residues) expressed in bacterial expression system assessed as remaining unbound target protein level at 1000 nM by Kinomescan method relative to control.
Data set [7] has as its target Mast/stem cell growth factor receptor Kit (Homo sapiens) (UniProt P10721). The data set is described as follows: Binding affinity to wild-type human partial length KIT (I571 to D952 residues) expressed in bacterial expression system assessed as remaining unbound target protein level at 1000 nM by Kinomescan method relative to control.
The target of data set [8] is Serine/threonine-protein kinase 32B (Homo sapiens) (UniProt Q9NY57). The data set is described as follows: Binding affinity to wild-type human full length YANK2 (M1 to S414 residues) expressed in bacterial expression system assessed as remaining unbound target protein level at 1000 nM by Kinomescan method relative to control. In a few lines:
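Profiled in a KINOMEscan binding panel with the inhibitor at a single concentration of 1 μM. Binding to each kinase was read out as percent of control, relative to a DMSO control. Strong binders were defined as those with a percent control value below 1.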

The target in data set [9] is Death-associated protein kinase 1 (Homo sapiens) (UniProt P53355). The data set can be described thus: Binding affinity to wild-type human partial length DAPK1 (M1 to F296 residues) expressed in bacterial expression system assessed as remaining unbound target protein level at 1000 nM by Kinomescan method relative to control. In a few lines:
as §2

Data set [10] has as its target Activin receptor type-1B (Homo sapiens) (UniProt P36896). The data set is described as follows: Binding affinity to wild-type human ACVR1B (S187 to I505 residues) expressed in bacterial expression system assessed as remaining unbound target protein level at 1000 nM by Kinomescan method relative to control. In a few lines: as §1
The target in data set [11] is Aurora kinase C (Homo sapiens) (UniProt Q9UQB9). The data set is described as follows: Binding affinity to wild-type human full length AURKC (M1 to S275 residues) expressed in bacterial expression system assessed as remaining unbound target protein level at 1000 nM by Kinomescan method relative to control. The method in brief: as §1
The target of data set [12] is Serine/threonine-protein kinase Nek4 (Homo sapiens) (UniProt P51957). The data set can be described thus: Binding affinity to wild-type human full length NEK4 (M1 to F841 residues) expressed in mammalian expression system assessed as remaining unbound target protein level at 1000 nM by Kinomescan method relative to control. In a few lines:
as §1

In data set [13] the target is Ribosomal protein S6 kinase alpha-1 (Homo sapiens) (UniProt Q15418). The data set is described as follows: Binding affinity to wild-type human partial length N-terminal RSK1 Kinase domain 1 (M1 to E388 residues) expressed in bacterial expression system assessed as remaining unbound target protein level at 1000 nM by Kinomescan method relative to control.
In data set [14] the target is Serine/threonine-protein kinase TAO1 (Homo sapiens) (UniProt Q7L7X3). The data set can be described thus: Binding affinity to wild-type human partial length TAOK1 (M1 to A320 residues) expressed in mammalian expression system assessed as remaining unbound target protein level at 1000 nM by Kinomescan method relative to control.
The target of data set [15] is Serine/threonine-protein kinase LATS1 (Homo sapiens) (UniProt O95835). The data set can be described thus: Binding affinity to wild-type human partial length LATS1 (Q678 to V1130 residues) expressed in bacterial expression system assessed as remaining unbound target protein level at 1000 nM by Kinomescan method relative to control.
Data set [16] can be described thus: Tmax in Sprague-Dawley rat at 20 mg/kg, po by LC-MS/MS analysis. Format: ADME, organism-based. Particulars: in vivo.
Data set [17] has as its target Tyrosine-protein kinase Fer (Homo sapiens) (UniProt P16591). The data set is described as follows: Binding affinity to wild-type human partial length FER (S542 to T822 residues) expressed in bacterial expression system assessed as remaining unbound target protein level at 1000 nM by Kinomescan method relative to control.
In data set [18] the target is Tyrosine-protein kinase receptor UFO (Homo sapiens) (UniProt P30530). The data set is described as follows: Binding affinity to wild-type human partial length AXL (R497 to Y821 residues) expressed in bacterial expression system assessed as remaining unbound target protein level at 1000 nM by Kinomescan method relative to control. In a few lines: as §2
The target of data set [19] is Transient receptor potential cation channel subfamily M member 6 (Homo sapiens) (UniProt Q9BX84). The data set is described as follows: Binding affinity to wild-type human partial length TRPM6 (Q1723 to I1998 residues) expressed in mammalian expression system assessed as remaining unbound target protein level at 1000 nM by Kinomescan method relative to control.
The test system of data set [20] is Leucine-rich repeat serine/threonine-protein kinase 2 (Homo sapiens), Q5S007 [G2019S]. The data set can be described thus: Binding affinity to human partial length LRRK2 G2019S mutant (H970 to E2527 residues) expressed in mammalian expression system assessed as remaining unbound target protein level at 1000 nM by Kinomescan method relative to control. The method in brief: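 KINOMEscan competition-binding profiling across the panel of 468 kinases and mutants, with inhibitor tested at 1 μM. Binding is expressed as percent of control, with DMSO as the reference control.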

Sequence of Beta-adrenergic receptor kinase 1 (Homo sapiens) (P25098 whole entry, the tested form may be a part): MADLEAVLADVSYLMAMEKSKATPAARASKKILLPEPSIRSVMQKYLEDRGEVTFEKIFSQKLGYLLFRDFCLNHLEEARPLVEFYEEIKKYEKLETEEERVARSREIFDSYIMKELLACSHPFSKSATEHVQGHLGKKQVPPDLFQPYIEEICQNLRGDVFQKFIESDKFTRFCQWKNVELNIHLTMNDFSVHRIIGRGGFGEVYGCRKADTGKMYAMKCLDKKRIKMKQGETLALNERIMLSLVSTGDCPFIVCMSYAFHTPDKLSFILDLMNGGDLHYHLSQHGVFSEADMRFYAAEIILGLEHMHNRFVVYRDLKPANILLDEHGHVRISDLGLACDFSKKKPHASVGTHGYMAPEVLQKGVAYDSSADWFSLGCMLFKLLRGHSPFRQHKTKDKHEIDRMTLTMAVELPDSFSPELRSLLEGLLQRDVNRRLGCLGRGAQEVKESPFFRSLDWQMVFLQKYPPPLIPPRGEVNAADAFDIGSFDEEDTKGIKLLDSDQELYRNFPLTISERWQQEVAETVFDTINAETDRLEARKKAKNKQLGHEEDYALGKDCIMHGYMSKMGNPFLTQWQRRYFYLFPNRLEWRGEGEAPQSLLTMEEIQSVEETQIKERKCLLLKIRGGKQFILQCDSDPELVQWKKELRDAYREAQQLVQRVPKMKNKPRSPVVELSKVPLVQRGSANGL
Sequence of Death-associated protein kinase 1 (Homo sapiens) (P53355 whole entry, looked up, the tested form may be a part): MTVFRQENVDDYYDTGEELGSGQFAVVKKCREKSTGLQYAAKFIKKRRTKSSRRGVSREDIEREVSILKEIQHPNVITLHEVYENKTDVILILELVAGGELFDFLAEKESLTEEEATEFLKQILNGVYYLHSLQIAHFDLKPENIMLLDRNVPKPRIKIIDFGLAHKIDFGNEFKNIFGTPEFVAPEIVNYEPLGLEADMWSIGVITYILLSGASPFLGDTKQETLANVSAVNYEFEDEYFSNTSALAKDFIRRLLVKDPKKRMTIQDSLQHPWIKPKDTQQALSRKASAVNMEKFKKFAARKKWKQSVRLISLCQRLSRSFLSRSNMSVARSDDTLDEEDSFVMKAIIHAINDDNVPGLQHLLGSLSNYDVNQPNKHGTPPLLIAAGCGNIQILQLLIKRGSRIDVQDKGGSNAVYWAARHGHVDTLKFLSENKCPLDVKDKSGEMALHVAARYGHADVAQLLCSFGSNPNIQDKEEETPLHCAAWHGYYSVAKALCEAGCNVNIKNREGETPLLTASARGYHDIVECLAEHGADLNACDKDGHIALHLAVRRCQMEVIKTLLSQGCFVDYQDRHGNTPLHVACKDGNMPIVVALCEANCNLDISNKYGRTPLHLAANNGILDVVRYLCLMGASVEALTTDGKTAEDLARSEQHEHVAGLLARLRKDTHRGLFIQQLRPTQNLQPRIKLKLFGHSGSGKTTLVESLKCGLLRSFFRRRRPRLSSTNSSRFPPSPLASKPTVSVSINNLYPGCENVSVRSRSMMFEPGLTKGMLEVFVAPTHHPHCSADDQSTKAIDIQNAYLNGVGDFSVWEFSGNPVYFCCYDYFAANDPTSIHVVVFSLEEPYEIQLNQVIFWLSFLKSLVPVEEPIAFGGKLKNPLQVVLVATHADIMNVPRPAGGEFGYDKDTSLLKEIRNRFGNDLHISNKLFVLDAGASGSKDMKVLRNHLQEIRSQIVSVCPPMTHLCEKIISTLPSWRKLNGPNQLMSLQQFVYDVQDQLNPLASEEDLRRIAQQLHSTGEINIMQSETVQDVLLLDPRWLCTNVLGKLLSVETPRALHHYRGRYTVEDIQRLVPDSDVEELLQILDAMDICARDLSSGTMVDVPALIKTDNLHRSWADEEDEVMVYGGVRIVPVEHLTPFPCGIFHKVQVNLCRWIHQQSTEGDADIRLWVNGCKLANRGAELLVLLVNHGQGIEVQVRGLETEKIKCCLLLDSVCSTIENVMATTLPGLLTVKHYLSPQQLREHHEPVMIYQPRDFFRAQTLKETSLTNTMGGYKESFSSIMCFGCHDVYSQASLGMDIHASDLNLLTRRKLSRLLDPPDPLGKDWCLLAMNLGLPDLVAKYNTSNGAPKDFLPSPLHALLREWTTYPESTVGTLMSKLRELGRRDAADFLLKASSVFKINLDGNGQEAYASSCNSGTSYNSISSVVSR
Sequence of Tyrosine-protein kinase Fer (Homo sapiens) (P16591 whole entry, looked up, the tested form may be a part): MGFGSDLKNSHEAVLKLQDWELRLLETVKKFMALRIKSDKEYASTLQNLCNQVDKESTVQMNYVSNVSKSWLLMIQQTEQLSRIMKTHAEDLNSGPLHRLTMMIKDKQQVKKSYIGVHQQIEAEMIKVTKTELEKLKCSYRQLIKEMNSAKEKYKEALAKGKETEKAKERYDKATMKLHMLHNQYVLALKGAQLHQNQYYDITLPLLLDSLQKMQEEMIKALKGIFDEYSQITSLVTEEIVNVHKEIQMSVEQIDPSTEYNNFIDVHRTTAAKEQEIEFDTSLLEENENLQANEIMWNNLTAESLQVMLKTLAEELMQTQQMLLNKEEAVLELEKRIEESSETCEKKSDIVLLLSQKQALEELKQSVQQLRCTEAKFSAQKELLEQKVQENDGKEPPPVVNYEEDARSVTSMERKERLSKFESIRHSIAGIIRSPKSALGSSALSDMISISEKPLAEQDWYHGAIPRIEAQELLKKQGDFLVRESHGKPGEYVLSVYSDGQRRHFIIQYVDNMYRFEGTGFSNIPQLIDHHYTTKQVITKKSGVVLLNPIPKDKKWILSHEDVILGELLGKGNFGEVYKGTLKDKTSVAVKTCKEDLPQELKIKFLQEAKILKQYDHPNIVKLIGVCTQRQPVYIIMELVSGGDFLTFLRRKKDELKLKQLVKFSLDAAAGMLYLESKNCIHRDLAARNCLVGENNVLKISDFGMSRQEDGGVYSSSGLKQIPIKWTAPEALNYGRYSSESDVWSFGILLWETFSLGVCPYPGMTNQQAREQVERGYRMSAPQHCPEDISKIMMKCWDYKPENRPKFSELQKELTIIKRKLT
Sequence of Mitogen-activated protein kinase kinase kinase kinase 3 (Homo sapiens) (Q8IVH8 whole entry, the tested form may be a part): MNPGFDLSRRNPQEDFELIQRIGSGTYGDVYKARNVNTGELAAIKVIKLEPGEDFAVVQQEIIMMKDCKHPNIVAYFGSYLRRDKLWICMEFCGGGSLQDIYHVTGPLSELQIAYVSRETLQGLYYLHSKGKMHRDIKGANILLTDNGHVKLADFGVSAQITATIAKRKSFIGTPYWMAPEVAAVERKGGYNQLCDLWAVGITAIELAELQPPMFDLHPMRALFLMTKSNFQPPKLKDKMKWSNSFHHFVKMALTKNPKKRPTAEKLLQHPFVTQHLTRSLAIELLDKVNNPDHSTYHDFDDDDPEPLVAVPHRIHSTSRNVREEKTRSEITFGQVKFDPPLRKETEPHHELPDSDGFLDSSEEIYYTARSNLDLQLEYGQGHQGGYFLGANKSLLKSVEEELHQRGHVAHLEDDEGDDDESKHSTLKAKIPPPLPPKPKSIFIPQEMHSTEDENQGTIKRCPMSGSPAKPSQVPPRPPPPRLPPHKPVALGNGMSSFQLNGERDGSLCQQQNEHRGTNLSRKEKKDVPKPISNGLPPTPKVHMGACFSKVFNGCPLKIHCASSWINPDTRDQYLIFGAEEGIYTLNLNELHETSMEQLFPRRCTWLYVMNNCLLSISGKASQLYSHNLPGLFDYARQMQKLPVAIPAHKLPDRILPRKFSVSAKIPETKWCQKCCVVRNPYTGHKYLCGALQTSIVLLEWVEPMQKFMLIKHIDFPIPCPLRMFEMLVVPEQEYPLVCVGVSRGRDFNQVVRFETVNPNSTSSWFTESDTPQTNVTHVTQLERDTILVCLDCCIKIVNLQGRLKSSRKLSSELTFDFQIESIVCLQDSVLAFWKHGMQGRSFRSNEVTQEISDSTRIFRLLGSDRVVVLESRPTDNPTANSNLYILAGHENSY
Sequence of Activin receptor type-1B (Homo sapiens) (P36896 whole entry, the tested form may be a part): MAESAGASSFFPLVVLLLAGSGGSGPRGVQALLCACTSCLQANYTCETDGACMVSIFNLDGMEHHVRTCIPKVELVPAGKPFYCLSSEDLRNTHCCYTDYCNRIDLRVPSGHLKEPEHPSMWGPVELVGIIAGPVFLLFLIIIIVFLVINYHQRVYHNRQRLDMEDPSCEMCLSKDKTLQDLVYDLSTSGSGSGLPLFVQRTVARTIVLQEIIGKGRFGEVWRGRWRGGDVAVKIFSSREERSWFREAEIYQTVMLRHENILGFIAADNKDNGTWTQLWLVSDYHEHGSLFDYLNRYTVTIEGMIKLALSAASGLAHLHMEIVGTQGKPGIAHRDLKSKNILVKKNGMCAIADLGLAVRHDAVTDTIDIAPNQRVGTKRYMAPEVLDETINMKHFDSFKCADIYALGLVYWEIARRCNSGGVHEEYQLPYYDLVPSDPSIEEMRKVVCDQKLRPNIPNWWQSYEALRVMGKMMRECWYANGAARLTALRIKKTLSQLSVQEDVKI

Usually AUC(0-t) stands for exposure summed from dosing to a finite time, without extrapolation to infinity. Low readings indicate less exposure, high ones more exposure. The term Tmax denotes the time at which the peak concentration occurs. As for `COCCN[C@H]1CC[C@H](Nc2cc(-c3csc(NCC4(C#N)CCOCC4)n3)c(Cl)cn2)CC1`, the Activity in data set [1] stood at 100%; in [2] it was 95%; in [4], 100%; in data set [5], 91%; in data set [6], 100%; in data set [7], 91%. Further, the Activity came out at 100% in [8]; 80% in [9]; 92% in data set [10]; 100% in data set [11]; 98% in data set [12]; 94% in data set [13]. Also, the Activity in data set [14] was 36%; in data set [15] it was 96%; in [17], 88%; in data set [18], 91%; in data set [19], 89%; in data set [20] it was 94%. Besides, the AUC(0-t) in [3] was found to be 3940 ng·h/mL. The Tmax in data set [16] turned out to be 3.33 h.
